Measured values: ChEMBL document CHEMBL1158495, “Quinolone carboxylic acids as a novel monoketo acid class of human immunodeficiency virus type 1 integrase inhibitors” (J Med Chem, 2009)

Key:
[1] = biological target: Human immunodeficiency virus type 1 integrase (Human immunodeficiency virus 1, UniProt Q7ZJM1); test: Inhibition of HIV1 integrase strand transfer activity
[2] = Cytotoxicity against human MT4 cells after 5 days by MTT assay; type: cell-based
Summary of the method: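 Uninfected MT-4 cells at 1 × 10^5 cells/mL in RPMI 1640 with 10% FBS, penicillin and streptomycin, exposed to compounds at 37 °C for 5 days. Viability by MTT (7.5 mg/mL solution); formazan taken up in acidic isopropanol containing 4% Triton-X, read at 595 nm.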

[3] = tested on: Human immunodeficiency virus 1; test: Antiviral activity against HIV1 3B infected in human MT4 cells assessed as inhibition of viral replication after 5 days by MTT assay; type: functional, organism-based; settings: Human immunodeficiency virus 1, 3B, MT4, 120 h
Summary of the method: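 MT-4 human T lymphoid cells at 1 × 10^5 cells/mL in RPMI 1640 with 10% FBS, penicillin and streptomycin; infected with strain IIIb at multiplicity 0.01, compounds added, 37 °C for 5 days. Viability read by MTT (7.5 mg/mL solution), formazan dissolved in acidic isopropanol with 4% Triton-X, absorbance at 595 nm.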

[4] = tested on: Human immunodeficiency virus 1; test: Antiviral activity against HIV1 infected in human PBMN cells assessed as inhibition of viral replication in presence of 50% human serum; type: functional; settings: Human immunodeficiency virus 1, PBMN
[5] = Selectivity index, ratio of CC50 for human MT4 cells to EC50 for HIV1 3B; type: toxicity, cell-based
Summary of the method: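 For EC50, cells were infected with HIV-1 IIIb at multiplicity 0.01 before compound was added; for CC50, cells were uninfected. Viability was read by MTT reduction, with formazan dissolved in acidic isopropanol/4% Triton-X and absorbance at 595 nm.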

Chain of Human immunodeficiency virus type 1 integrase (Q7ZJM1 whole entry): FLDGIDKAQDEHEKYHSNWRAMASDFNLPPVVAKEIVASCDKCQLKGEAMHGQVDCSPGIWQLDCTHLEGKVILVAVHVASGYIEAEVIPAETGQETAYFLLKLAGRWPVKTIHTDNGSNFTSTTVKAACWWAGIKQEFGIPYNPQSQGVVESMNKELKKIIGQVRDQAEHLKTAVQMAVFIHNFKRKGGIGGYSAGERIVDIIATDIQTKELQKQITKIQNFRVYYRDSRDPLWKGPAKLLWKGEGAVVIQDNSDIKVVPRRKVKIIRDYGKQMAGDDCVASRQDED

Row | Compound | IC50 [1] | CC50 at 120 h [2] | EC50 [3] | EC90 [4] | selectivity ratio [5]
1 | O=C(O)c1c[nH]c2ccc(Cc3c(Cl)cccc3Cl)cc2c1=O | 370 nM | 14.9 µM | > 6000 nM |  | 
2 | N#Cc1cc2c(cc1Cc1cccc(Cl)c1Cl)c(=O)c(C(=O)O)cn2CCO | 50 nM | 13.9 µM | 2000 nM |  | 
3 | COc1cc2c(cc1Cc1cccc(Cl)c1F)c(=O)c(C(=O)O)cn2[C@H](CO)C1CCCCC1 | 6.7 nM | 3 µM | 2.8 nM |  | 
4 | O=C(O)c1cn(CCO)c2c(F)cc(Cc3cccc(Cl)c3Cl)cc2c1=O | 34 nM | > 30 µM | 530 nM |  | 
5 | O=C(O)c1cn(CCO)c2cc(C(F)(F)F)c(Cc3cccc(Cl)c3Cl)cc2c1=O | 674 nM | 10 µM | > 6000 nM |  | 
6 | O=C(O)c1c[nH]c2ccc(Cc3ccccc3F)cc2c1=O | 500 nM | > 30 µM | 15900 nM |  | 
7 | O=C(O)c1c[nH]c2ccc(Cc3cccc(Cl)c3)cc2c1=O | 800 nM | > 6 µM | > 6000 nM |  | 
8 | O=C(O)c1cn(CCO)c2cc(F)c(Cc3cccc(Cl)c3Cl)cc2c1=O | 25 nM | 9.8 µM | 130 nM |  | 
9 | COc1ccccc1Cc1ccc2[nH]cc(C(=O)O)c(=O)c2c1 | 1170 nM | 16.6 µM | > 6000 nM |  | 
10 | CCCCn1cc(C(=O)O)c(=O)c2cc(Cc3cccc(Cl)c3Cl)ccc21 | 65 nM | 15 µM | 2340 nM |  | 
11 | COc1cc2c(cc1Cc1cccc(Cl)c1F)c(=O)c(C(=O)O)cn2[C@@H](CO)C(C)C |  | 4.2 µM | 109 nM |  | 
12 | O=C(O)c1cn([C@H](CO)C2CCCCC2)c2ccc(Cc3cccc(Cl)c3F)cc2c1=O | 5.6 nM | 7.7 µM | 7.3 nM |  | 
13 | O=C(O)c1cn([C@H](CO)c2ccccc2)c2ccc(Cc3cccc(Cl)c3F)cc2c1=O | 9.8 nM | 8.7 µM | 51.6 nM |  | 
14 | NCCn1cc(C(=O)O)c(=O)c2cc(Cc3cccc(Cl)c3Cl)ccc21 | 215 nM | 5.3 µM | 570 nM |  | 
15 | O=C(O)c1c[nH]c2ccc(Cc3ccccc3C(F)(F)F)cc2c1=O | 720 nM | 14.8 µM | > 6000 nM |  | 
16 | Cn1cc(C(=O)C(=O)O)c(=O)c2cc(Cc3ccccc3)ccc21 | > 100000 nM | > 30 µM | > 30000 nM |  | 
17 | O=C(O)c1cn(CCO)c2ccc(Cc3cccc(F)c3Cl)cc2c1=O | 44 nM | > 6 µM | 340 nM |  | 
18 | CC(C)[C@@H](CO)n1cc(C(=O)O)c(=O)c2cc(Cc3cccc(Cl)c3F)ccc21 |  | 14 µM | 7.5 nM |  | 
19 | CCOC(=O)c1cnc2ccc(Cc3ccccc3)cc2c1O | > 100000 nM | > 30 µM | > 30000 nM |  | 
20 | COc1cc2c(cc1Cc1cccc(Cl)c1F)c(=O)c(C(=O)O)cn2CCO |  | 5.3 µM | 20 nM |  | 
21 | O=C(O)Cn1cc(C(=O)O)c(=O)c2cc(Cc3cccc(Cl)c3Cl)ccc21 | 32 nM | > 30 µM | 13600 nM |  | 
22 | CCC[C@@H](CO)n1cc(C(=O)O)c(=O)c2cc(Cc3cccc(Cl)c3F)ccc21 | 8.2 nM | 12.5 µM | 9.8 nM |  | 
23 | C[C@@H](CO)n1cc(C(=O)O)c(=O)c2cc(Cc3cccc(Cl)c3F)ccc21 | 14.8 nM | 13.7 µM | 27.7 nM |  | 
24 | Cn1cc(C(=O)O)c(=O)c2cc(Cc3ccccc3)ccc21 | 2300 nM | > 30 µM | > 30000 nM |  | 
25 | COc1cc2c(cc1Cc1cccc(Cl)c1F)c(=O)c(C(=O)O)cn2[C@H](CO)C(C)C |  | 4 µM | 0.9 nM | 9.8 nM | 
26 | NC(=O)CCn1cc(C(=O)O)c(=O)c2cc(Cc3cccc(Cl)c3Cl)ccc21 | 116 nM | 15.1 µM | 2040 nM |  | 

Row | Compound | IC50 [1] | CC50 at 120 h [2] | EC50 [3] | EC90 [4] | selectivity ratio [5]
27 | NC(=O)Cn1cc(C(=O)O)c(=O)c2cc(Cc3cccc(Cl)c3Cl)ccc21 | 35 nM | 22.6 µM | 540 nM |  | 
28 | CC(C)n1cc(C(=O)O)c(=O)c2cc(Cc3cccc(Cl)c3Cl)ccc21 | 26 nM | > 6 µM | 330 nM |  | 
29 | Cc1cc2c(cc1Cc1cccc(Cl)c1Cl)c(=O)c(C(=O)O)cn2CCO | 41 nM | > 30 µM | 180 nM |  | 
30 | O=C(O)c1cn(CCO)c2cc(Cl)c(Cc3cccc(Cl)c3Cl)cc2c1=O | 43 nM | > 6 µM | 510 nM |  | 
31 | Cc1ccccc1Cc1ccc2[nH]cc(C(=O)O)c(=O)c2c1 | 1080 nM | 18.5 µM | > 6000 nM |  | 
32 | C[C@H](CO)n1cc(C(=O)O)c(=O)c2cc(Cc3cccc(Cl)c3F)ccc21 | 38.3 nM | 14.4 µM | 116 nM |  | 
33 | O=C(O)c1cn(CCO)c2ccc(Cc3cccc(Cl)c3Cl)cc2c1=O | 21 nM | > 6 µM | 100 nM |  | 
34 | COc1cc2c(cc1Cc1cccc(Cl)c1Cl)c(=O)c(C(=O)O)cn2CCO | 12 nM | 4.2 µM | 60 nM |  | 
35 | O=C(O)c1c[nH]c2ccc(Cc3ccccc3Cl)cc2c1=O | 410 nM | > 6 µM | > 6000 nM |  | 
36 | CCn1cc(C(=O)O)c(=O)c2cc(Cc3cccc(Cl)c3Cl)ccc21 | 31 nM | 16.2 µM | 290 nM |  | 
37 | O=C(O)c1cn(CCO)c2ccc(Cc3cccc(Cl)c3F)cc2c1=O |  | > 6 µM | 80 nM |  | 
38 | O=C(O)c1cn(CCO)c2ccc(Cc3cccc(Cl)c3Cl)c(F)c2c1=O | 84 nM | 14.3 µM | 1680 nM |  | 
39 | O=C(O)CCn1cc(C(=O)O)c(=O)c2cc(Cc3cccc(Cl)c3Cl)ccc21 | 38 nM | > 30 µM | > 30000 nM |  | 
40 | COc1cc2c(cc1Cc1cccc(Cl)c1F)c(=O)c(C(=O)O)cn2[C@H](CO)C(C)(C)C | 5.8 nM | 3.4 µM | 0.6 nM |  | > 4000
41 | CCCn1cc(C(=O)O)c(=O)c2cc(Cc3cccc(Cl)c3Cl)ccc21 | 55 nM | 15.6 µM | 640 nM |  | 
42 | O=C(O)c1cnc2ccc(Cc3ccccc3)cc2c1O |  | > 30 µM | > 30000 nM |  | 
43 | O=C(O)/C(O)=C/C(=O)c1cccc(Cc2ccccc2)c1 |  | > 30 µM | 440 nM |  | 
44 | O=C(O)c1cn(CCCO)c2ccc(Cc3cccc(Cl)c3Cl)cc2c1=O | 77 nM | 15.1 µM | 470 nM |  | 
45 | NC(=O)c1c[nH]c2ccc(Cc3ccccc3)cc2c1=O | > 100000 nM | > 30 µM | > 30000 nM |  | 
46 | CCC[C@@H](CO)n1cc(C(=O)O)c(=O)c2cc(Cc3cccc(Cl)c3F)c(OC)cc21 | 5.8 nM | 3.1 µM | 1.3 nM |  | 
47 | Cn1cc(C(=O)O)c(=O)c2cc(Cc3cccc(Cl)c3Cl)ccc21 | 83 nM | 14.4 µM | 450 nM |  | 
48 | O=C(O)c1c[nH]c2ccc(Cc3cccc(Cl)c3Cl)cc2c1=O | 70 nM | 12.6 µM | 3400 nM |  | 
49 | CC(C)(C)[C@@H](CO)n1cc(C(=O)O)c(=O)c2cc(Cc3cccc(Cl)c3F)ccc21 | 6 nM | 14.4 µM | 1.3 nM |  | 
50 | O=C(O)c1c[nH]c2ccc(Cc3cc(Cl)ccc3Cl)cc2c1=O | 250 nM | 13.2 µM | > 6000 nM |  | 
51 | CC[C@@H](CO)n1cc(C(=O)O)c(=O)c2cc(Cc3cccc(Cl)c3F)ccc21 | 9 nM | 13 µM | 17.1 nM |  | 
52 | O=C(O)c1c[nH]c2ccc(Cc3ccc(Cl)cc3)cc2c1=O | > 100000 nM | > 6 µM | > 6000 nM |  | 
